Experimental data as given in ChEMBL document CHEMBL4513216, “Probing the Open Global Health Chemical Diversity Library for Multistage-Active Starting Points for Next-Generation Antimalarials” (ACS Infect Dis, 2020).

Assay: Toxicity liver stage against HepG2, at 10uM
Format: cell-based
Design: test concentration 10 uM, cell line HepG2-A16-CD81EGFP
Details: human, HepG2-A16-CD81EGFP cells; read-out: INHIBITION
How it was run: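 Uninfected HepG2-A16-CD81EGFP cells, 3 × 10^3 per well, 1536-well, plated on prespotted compound at 10 μM final, parasite-free screening media added to match infected plates; puromycin 10 μM positive, DMSO 0.5% negative; run in parallel with 48 h PbLuc assay at 37 °C, 5% CO2; viability by CellTiter-Glo luminescence, normalized to controls.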

SMILES	cytotoxicity at 10 µM [%]
Cc1nc(NCCc2ccccc2)cc(C(=O)N2CCOCC2)n1	-3.01
CCn1nc(C)c(CN(C)S(=O)(=O)c2cnn(C)c2)c1C	5.62
Cc1ccncc1C(=O)N1C[C@@H]2CN(c3ncccn3)C[C@]2(C(=O)O)C1	2.36
CCN(CC)[C@H]1COC[C@@H]2CN(Cc3cnn(C)c3)C[C@@H]21	11.5
Cc1ccc(CCNC(=O)Cn2nc(C)n(Cc3ccccc3)c2=O)s1	-3.66
COC(C)(C)C(=O)N[C@H]1CN(c2ncccc2C(N)=O)C[C@@H]1C(C)C	6.66
COc1ccc(C2SCC(=O)Nc3ccsc32)cc1OC (stereo unspecified)	-0.898
CCOC(=O)N1C[C@@H]2CC[C@H]1CN(Cc1ccccc1)C2	2.7
O=C(O)C1(Oc2cccc(F)c2)CCN(C2CCOCC2)CC1	-7.16
CCCc1nnc(N2CCCC(c3nnc(Cn4ccnc4)n3C)C2)s1 (stereo unspecified)	-0.391
CN(C)S(=O)(=O)N1CCN(C(=O)c2cc(-c3ccc(Br)s3)n[nH]2)CC1	-2.66
Cc1ccc(CN2CCC3(CC2)C(=O)NCCN3CC2CC2)o1	-66.8
CC1CN(Cc2cc(C#N)ccc2F)CCN1Cc1nccn1C (stereo unspecified)	-6.33
COc1ccc2c(c1)OCC(Cc1ccc(N)nc1C)C2 (stereo unspecified)	21.8
Cc1nc(C(=O)N2CCN(S(C)(=O)=O)CC2)c(-c2cccc(F)c2)s1	1.37
CC(C(=O)N1CCN(CCOc2ccccc2)CC1)n1cncn1 (stereo unspecified)	-4.88
CCN(CC)C(=O)C1(NCc2nc(C)c(C)o2)CCCCC1	2.5
Cn1nccc1NC(=O)Cn1ccc(-c2ccc3c(c2)OCO3)n1	-6.74
CCc1n[nH]c(C2CN(C(=O)c3ncoc3C(C)C)CCO2)n1 (stereo unspecified)	-9.8
CC(C)N1CCOC(CC(=O)N2CC(c3ccncc3)C2)C1 (stereo unspecified)	7.44
CCOC(=O)COc1cccc(NC(=O)C2COCCO2)c1 (stereo unspecified)	7.01
COc1ccc(-c2noc(CCC(=O)N3CCOCC3(C)C)n2)cc1	6.99
CCOC(=O)N1CCC(NCC2CCN(c3cnn(C)c(=O)c3)C2)CC1 (stereo unspecified)	8.39

SMILES	cytotoxicity at 10 µM [%]
CCSc1ccc(C(=O)Nc2c(C)nn(C(C)C)c2C)cn1	-24.4
Oc1coc2cc(OC[C@@H]3CCCN4CCCC[C@H]34)ccc12	1.96
CCc1ccc(-c2nn3c(nc2=O)-c2ccccc2NC3C(=O)O)cc1 (stereo unspecified)	11.2
O=C1NC2(CCCCC2)c2nnnn2-c2ccc(Br)cc21	6.83
Cc1nc(NC(=O)C(C)N2CCN(c3cnccn3)CC2)sc1C (stereo unspecified)	4.75
CN1CC(C(=O)NCc2cccnc2OCc2ccccc2)CC1=O (stereo unspecified)	4.44
CCS(=O)(=O)CC(=O)NCC1(c2c(F)cccc2F)CCCC1	-3.32
CCN(C)C(=O)CCN(C)Cc1cnc(C)s1	4.04
CSc1ccc(-c2nc(CN3CCC(CN)C3)c(C)o2)cc1 (stereo unspecified)	-2.65
COc1cccc(CCC2CCCN(C(=O)c3n[nH]c4c3CCC4)C2)c1 (stereo unspecified)	4.48
O=C1NC2(CCN(C(=O)c3ccnnc3)CC2)CC1c1ccccc1 (stereo unspecified)	-113
CCN(CC)C(=O)[C@@H]1C[C@@H](NC(=O)c2ccoc2)CN1C	2.37
CCn1cc2c(n1)C(COC)CN(C(=O)COc1ccccc1)C2 (stereo unspecified)	-2.88
N#CCCNC(=O)CSc1cc(F)ccc1F	-3.74
CC(c1ccc(F)cc1)N1CCN(Cc2ccc(C#N)cc2)CC1 (stereo unspecified)	-6.17
Cc1nn(C)c(=O)c2nn(-c3ccc(F)cc3)c(C)c12	-0.839
COc1ccc(-c2noc([C@@H]3C[C@H](NC(=O)NC(C)C)CN3C)n2)cc1	-1.47
CNS(=O)(=O)c1ccc(C(=O)N2CCCC2c2ccccc2C)o1 (stereo unspecified)	-6.23
COCCNC(=O)C(C)S(=O)(=O)c1ccc(OC)cc1 (stereo unspecified)	4.4
CN(C)Cc1ccnc(C2CCCN2Cc2cc[nH]n2)n1 (stereo unspecified)	-0.902
CC(C)CC(=O)N1C[C@@H]2CCN(c3ncccn3)C[C@@H]2C1	-1.63
CC(C)OCCC(=O)Nc1cccc(N2CCN(CC3CC3)CC2)c1	-1.11
Cc1ccc(CN(C)C(=O)c2cnsn2)cc1	-16.4

SMILES	cytotoxicity at 10 µM [%]
Cc1cccc(CNC(=O)NCC2CCN(Cc3ncc[nH]3)C2)c1 (stereo unspecified)	1.86
Cc1noc(C)c1-c1n[nH]c2c1CN(S(=O)(=O)c1ccsc1)CC2	5.6
CC(=O)c1ccc(-c2cc(C(F)(F)F)cc(N(C)C)n2)cc1	4.02
O=C(c1nc(=O)[nH]c2ccccc12)N1CCCC2(CCNC2)C1 (stereo unspecified)	-3.64
OCC(CO)Nc1ccc2ccc(Cl)c(Cl)c2n1	-8.82
O=C(c1ccc(-n2cccn2)c(F)c1)N1CCCN2CCCC2C1 (stereo unspecified)	-3.9
CC(C)OCc1nn(C)c2c1CN(Cc1cccs1)CC2	-99.5
Cc1cc2nc(C(C)C)cc(NCC(c3ccccn3)N(C)C)n2n1 (stereo unspecified)	-1.63
Cn1cc(CN(CC2(O)CNCCOC2)C2CCCCC2)cn1 (stereo unspecified)	3.09
Cc1nc2ccc(C(=O)N3CCC(COc4ccccn4)CC3)cc2[nH]1	-8.09
CC(C)N1Cc2c(C(=O)N3CCOCC3)nn(C)c2C1	0.0756
c1cncc(COCC2CN(Cc3ccsc3)Cc3ccnn3C2)c1 (stereo unspecified)	-140
Cc1nnc2n1CCN(C(=O)CN1C(=O)CSc3ccccc31)C2	0.442
c1cnnc(N2CCCC(NCc3cccc4c3OCCCO4)C2)c1 (stereo unspecified)	-19.8
CCc1nc(C2CCCN2Cc2cc(=O)n(C)c(=O)n2C)no1 (stereo unspecified)	-11.5
CCCNC(=O)c1cc(C2CCCN(Cc3ccccn3)C2)no1 (stereo unspecified)	-32
COC(=O)C1=NOC(Cc2cc(OC)c3c(c2)OCO3)C1 (stereo unspecified)	5.82
CCOC(=O)CNC(=O)C1CN(C(=O)c2cnccn2)C1	2.63
Cc1cnn(CC2CCCN2CC(=O)NC2CCOCC2)c1 (stereo unspecified)	-16
Cc1ccccc1OCC(=O)N1CCCC(CNS(C)(=O)=O)C1 (stereo unspecified)	2.07
O=C(Nc1ccnn1Cc1ccc(Cl)cc1)C1CCS(=O)(=O)C1 (stereo unspecified)	10.9
O=C(COCCOc1ccccc1)NC1CCN(c2ccccn2)CC1	-4.56
CCCc1nc(N2CCCCCC2)c2c(n1)c(C)nn2CC	39.4

SMILES	cytotoxicity at 10 µM [%]
Cc1nnsc1CN1C[C@@H]2CC[C@H]1CN(Cc1ccccc1)C2	0.929
Cc1cnccc1CN1CC[C@H](Oc2cccc(F)c2)[C@@](C)(O)C1	-5.55
C[C@@H]1CN2C[C@H](O)CC2CN1Cc1ccncc1 (stereo partly specified)	0.207
Cn1cc(C(=O)N2CCN(c3ccc(F)cc3)CC2)ccc1=O	1.37
Cc1nnc(NC(=O)CN2CCCC2c2noc(C(C)C)n2)s1 (stereo unspecified)	-9.05
CO[C@@H]1CCN(Cc2cccc(C)n2)[C@@H]2CN(Cc3ccncc3)C[C@@H]21	0.951
CCNC(=O)C1CCCN(c2cccc(C(F)(F)F)n2)C1 (stereo unspecified)	3.4
CCC(C)NC(=O)c1ccn(COc2ccccc2Cl)n1 (stereo unspecified)	5.75
O=C(c1cccnc1N1CCCCC1)N1CCCC(n2cccn2)C1 (stereo unspecified)	-0.438
CS(=O)(=O)NCC1(c2ccccc2Br)CC1	-5.51
CC(C)CN1CCn2c(nc3cc(C(=O)NC(C)C)ccc32)C1	0.889
CN(C)C(=O)COCc1nnc2n1CCN(Cc1ccsc1)C2	7.16
CN(C)CCNC(=O)c1ccc(OC2CCN(C3CCC3)CC2)c(Cl)c1	-5.89
Cc1nn(S(=O)(=O)c2ccc(Cl)cc2)c(C)c1C	15.1
c1cncc(OC[C@@H]2CCC[C@@]23CN(Cc2nccs2)CCO3)c1	-63.3
Cc1ccc(NCCNC(=O)C2Cc3cc(C)c(C)cc3O2)nn1 (stereo unspecified)	3.34
CC(C)c1nnc(NC(=O)CCC(=O)NCC2CCCO2)s1 (stereo unspecified)	-9.58
CN(Cc1ccc(F)cc1)CC1(O)CCN(C(=O)c2cccs2)C1 (stereo unspecified)	-12.6
COCCN1CCCC1c1nccnc1Nc1ncc(C)s1 (stereo unspecified)	-7.99
CS(=O)(=O)N1CCCC(Cc2cncc(Br)c2)CC1 (stereo unspecified)	2.16
CCN(CC)CC1CCN(Cc2ccn(C)c(=O)c2)CC1	-14.7
O=C(Cc1csc(N2CCNC2=O)n1)NC(c1ccccc1)C1CC1 (stereo unspecified)	-136
O=C(NCC(O)c1ccc(F)cc1F)c1ccccc1 (stereo unspecified)	4.15

SMILES	cytotoxicity at 10 µM [%]
CC(Cn1ccnc1)NC(=O)NCc1ccc2c(c1)OCCO2 (stereo unspecified)	-18.6
Cc1nncn1CCNC(=O)C(C)(C)c1cccc(Cl)c1	8.55
O=C(C1CCCOC1)N(CC(F)F)c1cccc(Cl)c1 (stereo unspecified)	8.27
Cc1nccc([C@@H]2C[C@@H]3CCN(S(C)(=O)=O)C[C@H]3O2)n1	-11.3
COCCC(=O)N1C[C@@H]2COC[C@]2(COCc2cccnc2)C1	-4.23
CC(O)CN(C)c1cc(C(F)(F)F)nc(-c2cccnc2)n1 (stereo unspecified)	-6.68
Cc1ccoc1C(=O)N1C[C@@H](OCC2CC2)[C@H]2OCCC[C@H]21	5.86
O=C(NCc1ccccc1CN1CCCCC1)Nc1nncs1	0.513
Cc1ccc(OCC(=O)NCC(F)(F)F)nc1	0.84
Cn1nc2c(cc1=O)CN(CCN1CCCC1=O)CC2	-31.1
CCOCCNC1(c2ccc(Cl)cc2)CCOCC1	-3.75
CNS(=O)(=O)CC(=O)NC(C)Cc1ccc(Br)cc1 (stereo unspecified)	-10.9
CCc1ccsc1C(=O)N1CCCN(Cc2cnn(CC)c2)CC1	0.501
Cc1ccsc1C(=O)N1CC(C(=O)NC(C)C)C2(CCOCC2)C1 (stereo unspecified)	-1.49
COCC1CCN(S(=O)(=O)NCC2COc3ccccc3C2)CC1 (stereo unspecified)	7.64
Cn1cc(N2CC3(CCN(Cc4cccs4)CC3)OCC2=O)cn1	-8.13
CC(C)CCC(=O)NCC(=O)N1CCCCCC1c1ccco1 (stereo unspecified)	7.47
CC(CNC(=O)c1ccc(F)cc1Cl)N1CCCC1 (stereo unspecified)	14.4
CC(C)n1cc(CN2CCCN(C(=O)CC3CCCCC3)CC2)cn1	-10.8
